Laboratory results as given in ChEMBL document CHEMBL1148340 (J Med Chem, 2004).

Columns and labels:
[1] = system: Human immunodeficiency virus 1; assay: Anti-HIV activity against PFA-resistant mutant HIV-1W88G strain in P4/R5 cells; assay type: functional, organism-based; conditions: Human immunodeficiency virus 1, P4/R5
How it was run: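 HeLa-derived P4/R5 reporter cells (stable Tat-activated β-galactosidase under HIV LTR), 5×10^4 cells/mL, infected with HIV-1 LAI or W88G at MOI 0.05 TCID₅₀/mL. Drug added in 2- or 3-fold dilutions, in triplicate. At 48 h, lysis buffer and luminescent substrate added and β-galactosidase read by luminometer. EC₅₀ given as mean ± SD of five independent experiments (three in one case).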

[2] = Partition coefficient (logP); assay type: physicochemical; conditions: octanol/water
CCRF-CEM [3] = assay: Effective concentration required to inhibit HIV-2 induced cytopathicity in human CEM cell lines; assay type: functional, cell-based
How it was run: (§1)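 CEM cells at 4 × 10⁵/mL were infected with HIV-1 or HIV-2 at ~100 CCID₅₀ per mL. The cells were mixed 1:1 with serial compound dilutions. Giant cell formation was scored microscopically after 4 days. EC₅₀ is the concentration that inhibited virus-induced cytopathicity by 50%.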

[4] = system: Human immunodeficiency virus 1; assay: Anti-HIV activity against wild type HIV-1(LAI) strain in P4/R5 cells; conditions: Human immunodeficiency virus 1, P4/R5
MT4 [5] = assay: Cytostatic concentration required to reduce MT-4 cell viability in mock-infected cell cultures; assay type: functional; conditions: Homo sapiens
How it was run: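 Mock-infected MT-4 cells at 3 × 10⁵/mL were exposed to compound dilutions. Viable cells were counted by trypan blue exclusion. CC₅₀ is the concentration that reduced the number of viable cells by 50%.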

[6] = molecular target: T1, Human immunodeficiency virus type 1 reverse transcriptase (Human immunodeficiency virus 1, UniProt Q72547); assay: Inhibitory concentration against wild type HIV-1/138Lys reverse transcriptase (RT) using [3H]dGTP as a radioligand
How it was run: (§2)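 Recombinant HIV-1 RT (IIIB-derived) or Glu138Lys mutant. Buffer: 50 mM Tris-HCl pH 7.8, 5 mM DTT, 150 mM KCl, 5 mM MgCl₂, 500 μM EDTA, 0.06% Triton X-100, with BSA. Incubated 37 °C, 30 min, then TCA/pyrophosphate precipitation on ice.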

CCRF-CEM [7] = assay: Effective concentration required to inhibit HIV-1E138K induced cytopathicity in human CEM cell lines
[8] = molecular target: T1, Human immunodeficiency virus type 1 reverse transcriptase; assay: Inhibitory concentration against wild type HIV-1 reverse transcriptase (RT) using poly rC.dG as the template or primer; how it was run: as §2
MT4 [9] = assay: Effective concentration required to inhibit HIV-2 induced cytopathicity in human MT-4 cell lines; assay type: functional, cell-based
How it was run: (§3)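 MT-4 cells at 3 × 10⁵/mL were infected with HIV-1 or HIV-2 at ~100 CCID₅₀ per mL and mixed 1:1 with compound dilutions. After 5 days, HIV-induced cytopathicity was recorded by trypan blue dye exclusion. EC₅₀ is the concentration that reduced virus-induced loss of cell viability by 50%.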

MT4 [10] = assay: Effective concentration required to inhibit HIV-1 induced cytopathicity in human MT-4 cell lines; assay type: functional, cell-based; how it was run: as §3
CCRF-CEM [11] = assay: Effective concentration required to inhibit HIV-1 induced cytopathicity in human CEM cell lines; assay type: functional, cell-based; how it was run: as §1
CCRF-CEM [12] = assay: Cytostatic concentration required to inhibit proliferation of CEM cells; assay type: functional; conditions: Homo sapiens
How it was run: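 CEM cells were cultured with serial compound dilutions alongside the antiviral assay. CC₅₀ is the concentration that inhibited cell proliferation by 50%.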

## Cc1cn([C@@H]2O[C@H](CO[Si](C)(C)C(C)(C)C)[C@@]3(OS(=O)(=O)C=C3N)[C@H]2O[Si](C)(C)C(C)(C)C)c(=O)n(CCCO)c1=O
[1]
  EC50: 0.027 µM
[2]
  logP: 2.26
CCRF-CEM [3]
  EC50: > 10 µM
[4]
  EC50: 0.043 µM
MT4 [5]
  CC50: 3.86 µM
[6]
  IC50: > 100 µM
CCRF-CEM [7]
  EC50: > 2 µM
[8]
  IC50: 8.1 µM
MT4 [9]
  EC50: > 2 µM

## O=C(O)P(=O)(O)O [FOSCARNET]
[1]
  EC50: > 300 µM
[2]
  logP: -0.56
CCRF-CEM [3]
  EC50: 105 µM
[4]
  EC50: 44 µM
MT4 [5]
  CC50: 230 µM
CCRF-CEM [7]
  EC50: 87 µM
MT4 [10]
  EC50: 133 µM
CCRF-CEM [11]
  EC50: 121 µM
MT4 [9]
  EC50: 140 µM

## Cc1cn([C@@H]2O[C@H](CO[Si](C)(C)C(C)(C)C)[C@@]3(OS(=O)(=O)C=C3N)[C@H]2O[Si](C)(C)C(C)(C)C)c(=O)n(CCCOP(=O)(O)C(=O)O)c1=O
[1]
  EC50: 0.16 µM
CCRF-CEM [12]
  CC50: 178 µM
[2]
  logP: 0.63
CCRF-CEM [3]
  EC50: > 50 µM
[4]
  EC50: 0.3 µM
MT4 [5]
  CC50: 111 µM
[6]
  IC50: 437 µM
CCRF-CEM [7]
  EC50: ≥ 50 µM
MT4 [10]
  EC50: 0.82 µM
[8]
  IC50: 3.7 µM
CCRF-CEM [11]
  EC50: 0.47 µM
MT4 [9]
  EC50: > 50 µM

## CCOC(=O)P(=O)(O)OCCCn1c(=O)c(C)cn([C@@H]2O[C@H](CO[Si](C)(C)C(C)(C)C)[C@@]3(OS(=O)(=O)C=C3N)[C@H]2O[Si](C)(C)C(C)(C)C)c1=O
CCRF-CEM [12]
  CC50: 135 µM
[2]
  logP: 4.01
CCRF-CEM [3]
  EC50: > 50 µM
MT4 [5]
  CC50: 84.3 µM
[6]
  IC50: 293 µM
CCRF-CEM [7]
  EC50: 25 µM
MT4 [10]
  EC50: 4.23 µM
[8]
  IC50: 6.3 µM
CCRF-CEM [11]
  EC50: 2.13 µM
MT4 [9]
  EC50: > 50 µM

## COC(=O)P(=O)(O)OCCCn1c(=O)c(C)cn([C@@H]2O[C@H](CO[Si](C)(C)C(C)(C)C)[C@@]3(OS(=O)(=O)C=C3N)[C@H]2O[Si](C)(C)C(C)(C)C)c1=O
CCRF-CEM [12]
  CC50: 146 µM
[2]
  logP: 4.01
CCRF-CEM [3]
  EC50: > 50 µM
MT4 [5]
  CC50: 55.5 µM
[6]
  IC50: 394 µM
CCRF-CEM [7]
  EC50: > 50 µM
MT4 [10]
  EC50: 20.1 µM
[8]
  IC50: 4.7 µM
CCRF-CEM [11]
  EC50: 4.5 µM
MT4 [9]
  EC50: > 50 µM

## COC(=O)P(=O)(OC)OCCCn1c(=O)c(C)cn([C@@H]2O[C@H](CO[Si](C)(C)C(C)(C)C)[C@@]3(OS(=O)(=O)C=C3N)[C@H]2O[Si](C)(C)C(C)(C)C)c1=O (some centres not stated)
CCRF-CEM [12]
  CC50: 20.9 µM
[2]
  logP: 7.12
CCRF-CEM [3]
  EC50: > 50 µM
MT4 [5]
  CC50: 18.4 µM
[6]
  IC50: > 500 µM
CCRF-CEM [7]
  EC50: > 10 µM
MT4 [10]
  EC50: 0.282 µM
[8]
  IC50: 11 µM
CCRF-CEM [11]
  EC50: 0.08 µM
MT4 [9]
  EC50: > 10 µM

## Cc1cn([C@@H]2O[C@H](CO[Si](C)(C)C(C)(C)C)[C@@]3(OS(=O)(=O)C=C3N)[C@H]2O[Si](C)(C)C(C)(C)C)c(=O)n(CCCOP(=O)(O)C(=O)OCc2ccccc2)c1=O
CCRF-CEM [12]
  CC50: 138 µM
[2]
  logP: 5.02
CCRF-CEM [3]
  EC50: > 50 µM
MT4 [5]
  CC50: 84 µM
[6]
  IC50: 312 µM
CCRF-CEM [7]
  EC50: 20 µM
MT4 [10]
  EC50: 1.26 µM
[8]
  IC50: 3.8 µM
CCRF-CEM [11]
  EC50: 3 µM
MT4 [9]
  EC50: > 50 µM

## Cc1cn([C@@H]2O[C@H](CO[Si](C)(C)C(C)(C)C)[C@@]3(OS(=O)(=O)C=C3N)[C@H]2O[Si](C)(C)C(C)(C)C)c(=O)n(C)c1=O
[6]
  IC50: > 100 µM
[8]
  IC50: 3.1 µM
